Activity calls are given as the source filed them. No cut-off for these calls is given here.
Legend:
[1] = system: Schistosoma mansoni; experiment: Antischistosomal activity against NMRI mouse juvenile Schistosoma mansoni infection model assessed as reduction of total worm burden at 200 mg/kg, po after 28 days; format: functional; design: scale not given: the % may be the effect or the level left
Method in brief: (§1)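 Juvenile-infection model: mice carrying Liberian-strain S. mansoni got one oral dose at day 21 postinfection, as a suspension in 7% Tween 80/3% ethanol. There were 3–5 per group, plus untreated controls. Necropsy by exsanguination followed 28 days after treatment. Liver and mesenteric-vein worms were collected, sexed and counted. Total and female burden reductions were calculated versus controls, with Kruskal-Wallis testing.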

[2] = system: Schistosoma mansoni; experiment: Antischistosomal activity against NMRI mouse juvenile Schistosoma mansoni infection model assessed as number of cured mouse at 200 mg/kg, po after 28 days; format: functional, organism-based; design: dose 200 mg/kg; method in brief: as §1
[3] = system: Schistosoma mansoni; experiment: Antischistosomal activity against NMRI mouse juvenile Schistosoma mansoni infection model assessed as reduction of female worm burden at 200 mg/kg, po after 28 days; format: functional; design: scale not given: the % may be the effect or the level left; method in brief: as §1
[4] = system: Mus musculus; experiment: Toxicity in NMRI mouse with adult Schistosoma mansoni infection at 400 mg/kg, po after 48 to 96 hrs; format: organism-based; design: dose 400 mg/kg, route oral; settings: in vivo
Method in brief: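 Mice carrying a 49-day S. mansoni (Liberian strain) infection were given a single oral 400 mg/kg dose as a suspension in 7% Tween 80/3% ethanol. Deaths occurring 48–96 h after treatment were recorded.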

[5] = system: Schistosoma mansoni; experiment: Antischistosomal activity against Schistosoma mansoni assessed as worm death at 20 ug/ml after 24 hrs; format: functional, organism-based
Method in brief: (§2)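 Adult S. mansoni (Liberian strain, 49-day-old) were held two males and two females per well, in duplicate, in Hanks' balanced salt solution with 20% calf serum, 300 IU/ml penicillin and 300 μg/ml streptomycin. Drug was given at 20 μg/ml final from a 1 mg/ml stock in 60% DMSO; solvent control was 1.2% DMSO. Incubation was at 37°C in 5% CO2. Worms were scored under a dissecting microscope at 24, 48 and 72 h for death, motor activity and tegument.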

[6] = system: Schistosoma mansoni; experiment: Tegumental alteration in Schistosoma mansoni at 20 ug/ml after 72 hrs; format: functional, organism-based; method in brief: as §2
[7] = system: Schistosoma mansoni; experiment: Antischistosomal activity against Schistosoma mansoni assessed as worm death at 20 ug/ml after 72 hrs; format: functional, organism-based; method in brief: as §2
[8] = system: Schistosoma mansoni; experiment: Antischistosomal activity against NMRI mouse adult Schistosoma mansoni infection model assessed as reduction of female worm burden at 400 mg/kg, po after 28 days; format: functional; design: scale not given: the % may be the effect or the level left
Method in brief: (§3)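 Mice with a Liberian-strain S. mansoni infection were dosed at 49 days postinfection with a single oral dose of compound suspended in 7% Tween 80/3% ethanol. Groups held 3–5 animals, with untreated controls. At 28 days posttreatment, animals were killed by bleeding. Worms in liver and mesenteric veins were removed, sexed and counted. Reductions were calculated against controls and tested by Kruskal-Wallis.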

[9] = system: Schistosoma mansoni; experiment: Antischistosomal activity against NMRI mouse adult Schistosoma mansoni infection model assessed as reduction of total worm burden at 400 mg/kg, po after 28 days; format: functional; design: scale not given: the % may be the effect or the level left; method in brief: as §3
[10] = system: Schistosoma mansoni; experiment: Reduction of motor activity of Schistosoma mansoni at 20 ug/ml after 72 hrs; format: functional, organism-based; method in brief: as §2
[11] = system: Schistosoma mansoni; experiment: Antischistosomal activity against Syrian golden hamster adult Schistosoma mansoni infection model assessed as reduction of female worm burden at 50 mg/kg, po after 28 days; format: functional; design: scale not given: the % may be the effect or the level left
Method in brief: (§4)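 Hamsters infected with Liberian-strain S. mansoni were treated once orally at 21 days (juvenile lines) or 49 days (adult lines) postinfection. Doses were 50, 100 or 200 mg/kg, in 7% Tween 80/3% ethanol suspension. Groups had 3–4 animals, with untreated controls. After 28 days, animals were bled out. Worms from liver and mesenteric veins were sexed and counted, and cures and burden reductions versus controls were recorded (Kruskal-Wallis).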

[12] = system: Schistosoma mansoni; experiment: Antischistosomal activity against Syrian golden hamster juvenile Schistosoma mansoni infection model assessed as number of cured mouse at 100 mg/kg, po after 28 days; format: functional, organism-based; design: dose 100 mg/kg; method in brief: as §4
[13] = system: Schistosoma mansoni; experiment: Antischistosomal activity against Syrian golden hamster adult Schistosoma mansoni infection model assessed as number of cured mouse at 50 mg/kg, po after 28 days; format: functional, organism-based; design: dose 50 mg/kg; method in brief: as §4
[14] = system: Schistosoma mansoni; experiment: Antischistosomal activity against Syrian golden hamster adult Schistosoma mansoni infection model assessed as reduction of total worm burden at 100 mg/kg, po after 28 days; format: functional; design: scale not given: the % may be the effect or the level left; method in brief: as §4
[15] = system: Schistosoma mansoni; experiment: Antischistosomal activity against Syrian golden hamster adult Schistosoma mansoni infection model assessed as number of cured mouse at 100 mg/kg, po after 28 days; format: functional, organism-based; design: dose 100 mg/kg; method in brief: as §4
[16] = system: Schistosoma mansoni; experiment: Antischistosomal activity against Syrian golden hamster juvenile Schistosoma mansoni infection model assessed as number of cured mouse at 50 mg/kg, po after 28 days; format: functional, organism-based; design: dose 50 mg/kg; method in brief: as §4
[17] = system: Schistosoma mansoni; experiment: Antischistosomal activity against Syrian golden hamster juvenile Schistosoma mansoni infection model assessed as reduction of total worm burden at 100 mg/kg, po after 28 days; format: functional; design: scale not given: the % may be the effect or the level left; method in brief: as §4
[18] = system: Schistosoma mansoni; experiment: Antischistosomal activity against Syrian golden hamster juvenile Schistosoma mansoni infection model assessed as reduction of total worm burden at 50 mg/kg, po after 28 days; format: functional; design: scale not given: the % may be the effect or the level left; method in brief: as §4
[19] = system: Schistosoma mansoni; experiment: Antischistosomal activity against Syrian golden hamster juvenile Schistosoma mansoni infection model assessed as reduction of female worm burden at 50 mg/kg, po after 28 days; format: functional; design: scale not given: the % may be the effect or the level left; method in brief: as §4
[20] = system: Schistosoma mansoni; experiment: Antischistosomal activity against Syrian golden hamster adult Schistosoma mansoni infection model assessed as reduction of total worm burden at 50 mg/kg, po after 28 days; format: functional; design: scale not given: the % may be the effect or the level left; method in brief: as §4
[21] = system: Schistosoma mansoni; experiment: Antischistosomal activity against Syrian golden hamster juvenile Schistosoma mansoni infection model assessed as reduction of female worm burden at 200 mg/kg, po after 28 days; format: functional; design: scale not given: the % may be the effect or the level left; method in brief: as §4
[22] = system: Schistosoma mansoni; experiment: Antischistosomal activity against NMRI mouse adult Schistosoma mansoni infection model assessed as number of cured mouse at 400 mg/kg, po after 28 days; format: functional, organism-based; design: dose 400 mg/kg; method in brief: as §3
[23] = system: Schistosoma mansoni; experiment: Antischistosomal activity against Syrian golden hamster adult Schistosoma mansoni infection model assessed as reduction of female worm burden at 200 mg/kg, po after 28 days; format: functional; design: scale not given: the % may be the effect or the level left; method in brief: as §4
[24] = system: Schistosoma mansoni; experiment: Antischistosomal activity against Syrian golden hamster juvenile Schistosoma mansoni infection model assessed as reduction of female worm burden at 100 mg/kg, po after 28 days; format: functional; design: scale not given: the % may be the effect or the level left; method in brief: as §4
[25] = system: Schistosoma mansoni; experiment: Antischistosomal activity against Syrian golden hamster adult Schistosoma mansoni infection model assessed as reduction of female worm burden at 100 mg/kg, po after 28 days; format: functional; design: scale not given: the % may be the effect or the level left; method in brief: as §4
[26] = system: Schistosoma mansoni; experiment: Antischistosomal activity against Syrian golden hamster juvenile Schistosoma mansoni infection model assessed as reduction of total worm burden at 200 mg/kg, po after 28 days; format: functional; design: scale not given: the % may be the effect or the level left; method in brief: as §4
[27] = system: Schistosoma mansoni; experiment: Antischistosomal activity against Syrian golden hamster adult Schistosoma mansoni infection model assessed as number of cured mouse at 200 mg/kg, po after 28 days; format: functional, organism-based; design: dose 200 mg/kg; method in brief: as §4

**Q.** For `C1CCC2(CC1)OOC1(CCCCC1)O2`, which Activity [1] is on record?
**A.** Its Activity is 22.9%.

**Q.** What about the Activity [2] of the same molecule?
**A.** The Activity was “inactive”.

**Q.** What about the Activity [3] of the same molecule?
**A.** The Activity was 26.4%.

**Q.** For `NC[C@H]1CC[C@]2(CC1)OOC1(O2)C2CC3CC(C2)CC1C3` (stereo partly drawn), which Activity [4] is on record?
**A.** The Activity was “Toxic”.

**Q.** What about the Activity [5] of the same molecule?
**A.** Its Activity is “inactive”.

**Q.** And the Activity [6]?
**A.** The Activity was “Active”.

**Q.** What about the Activity [1] of the same molecule?
**A.** Its Activity is 85%.

**Q.** What about the Activity [7] of the same molecule?
**A.** The Activity was “Active”.

**Q.** And the Activity [8]?
**A.** Its Activity is 25%.

**Q.** And the Activity [2]?
**A.** The Activity was “inactive”.

**Q.** And the Activity [9]?
**A.** Its Activity is 16.6%.

**Q.** And the Activity [3]?
**A.** Its Activity is 83.7%.

**Q.** What about the Activity [10] of the same molecule?
**A.** Its Activity is “inactive”.

**Q.** Which results are given for `C1CCC2(CC1)OCC1(O2)C2CC3CC(C2)CC1C3` (stereo not drawn)?
**A.** Activity [1]: 2%; Activity [2]: inactive; Activity [3]: 4.8%

**Q.** With `Oc1ccc([C@H]2CC[C@]3(CC2)OO[C@]2(O3)C3CC4CC(C3)CC2C4)cc1` as the molecule, how does the Activity [11] read?
**A.** The Activity was 36.7%.

**Q.** And the Activity [12]?
**A.** Its Activity is “inactive”.

**Q.** And the Activity [13]?
**A.** The Activity was “inactive”.

**Q.** What about the Activity [14] of the same molecule?
**A.** The Activity was 52.4%.

**Q.** And the Activity [15]?
**A.** The Activity was “inactive”.

**Q.** What about the Activity [16] of the same molecule?
**A.** The Activity was “inactive”.

**Q.** What about the Activity [1] of the same molecule?
**A.** The Activity was 95.4%.

**Q.** And the Activity [17]?
**A.** Its Activity is 84%.

**Q.** And the Activity [18]?
**A.** The Activity was 82.7%.

**Q.** And the Activity [19]?
**A.** Its Activity is 78.7%.

**Q.** And the Activity [20]?
**A.** Its Activity is 46.6%.

**Q.** And the Activity [21]?
**A.** The Activity was 86.4%.

**Q.** What about the Activity [22] of the same molecule?
**A.** The Activity was “inactive”.

**Q.** And the Activity [8]?
**A.** The Activity was 64.9%.

**Q.** What about the Activity [2] of the same molecule?
**A.** Its Activity is “inactive”.

**Q.** And the Activity [23]?
**A.** The Activity was 69.7%.

**Q.** And the Activity [24]?
**A.** The Activity was 80.5%.

**Q.** What about the Activity [9] of the same molecule?
**A.** The Activity was 52.2%.

**Q.** And the Activity [25]?
**A.** Its Activity is 41.2%.

**Q.** What about the Activity [26] of the same molecule?
**A.** Its Activity is 86.5%.

**Q.** And the Activity [3]?
**A.** The Activity was 96.2%.

**Q.** What about the Activity [27] of the same molecule?
**A.** The Activity was “inactive”.

Reference: ChEMBL document CHEMBL1147111, “In vitro and in vivo activities of synthetic trioxolanes against major human schistosome species” (Antimicrob Agents Chemother, 2007)
